In brackets after ≈: the same amount, converted by molar mass.
Assays:
Streptococcus pneumoniae [1] = assay: Antimicrobial activity against Streptococcus pneumoniae R6 transformants with parE D435N and gyrA S81F mutation; assay type: functional
Procedure, shortened: (§1)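 MIC by Etest on tryptic soy agar with 5% sheep blood, incubated overnight at 35°C, or by serial dilution in Mueller-Hinton broth with 5% horse blood per CLSI protocols. Each assay was run twice. Strains were R6 or R6 transformed with QRDR alleles from levofloxacin-resistant clinical isolates, with mutations confirmed by PCR sequencing.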

Streptococcus pneumoniae [2] = assay: Antimicrobial activity against Streptococcus pneumoniae R6 transformants with gyrA S81F mutation; assay type: functional; procedure, shortened: as §1
Streptococcus pneumoniae [3] = assay: Antimicrobial activity against Streptococcus pneumoniae R6 transformants with gyrA E85K mutation; assay type: functional; procedure, shortened: as §1
Streptococcus pneumoniae [4] = assay: Antimicrobial activity against Streptococcus pneumoniae R6 transformants with parC D83Y and gyrA S81F mutation; assay type: functional; procedure, shortened: as §1
Streptococcus pneumoniae [5] = assay: Antimicrobial activity against Streptococcus pneumoniae R6 transformants with parC S79F and gyrA S81F mutation; assay type: functional; procedure, shortened: as §1
Streptococcus pneumoniae [6] = assay: Antimicrobial activity agaisnt Streptococcus pneumoniae R6 transformants with parC S79F and gyrA E85K mutation; assay type: functional; procedure, shortened: as §1
Streptococcus pneumoniae [7] = assay: Antimicrobial activity against Streptococcus pneumoniae R6 transformants with parC D83Y and gyrA S81Y mutation; assay type: functional; procedure, shortened: as §1
Streptococcus pneumoniae [8] = assay: Antimicrobial activity against Streptococcus pneumoniae R6 transformants with parC S79F and gyrA S81Y mutation; assay type: functional; procedure, shortened: as §1
Streptococcus pneumoniae [9] = assay: Antimicrobial activity against Streptococcus pneumoniae R6 transformants with gyrA S81Y mutation; assay type: functional; procedure, shortened: as §1
Streptococcus pneumoniae [10] = assay: Antimicrobial activity against Streptococcus pneumoniae R6 transformants with parC D83Y and gyrA E85K mutation; assay type: functional; procedure, shortened: as §1
Streptococcus pneumoniae [11] = assay: Antimicrobial activity against Streptococcus pneumoniae R6 transformants with parC S79Y and gyrA E85K mutation; assay type: functional; procedure, shortened: as §1
Streptococcus pneumoniae [12] = assay: Antimicrobial activity against Streptococcus pneumoniae R6 transformants with parC S79Y and gyrA S81F mutation; assay type: functional; procedure, shortened: as §1
Streptococcus pneumoniae [13] = assay: Antimicrobial activity against Streptococcus pneumoniae R6 transformants with parE D435N and gyrA E85K mutation; assay type: functional; procedure, shortened: as §1
Streptococcus pneumoniae [14] = assay: Antimicrobial activity against Streptococcus pneumoniae R6 transformants with parE D435N and gyrA S81Y mutation; assay type: functional; procedure, shortened: as §1
Streptococcus pneumoniae [15] = assay: Antimicrobial activity against Streptococcus pneumoniae R6; assay type: functional; procedure, shortened: as §1
Streptococcus pneumoniae [16] = assay: Antimicrobial activity against Streptococcus pneumoniae R6 transformants with parE D435N mutation; assay type: functional; procedure, shortened: as §1
Streptococcus pneumoniae [17] = assay: Antimicrobial activity agaisnt Streptococcus pneumoniae R6 transformants with parC S79Y mutation; assay type: functional; procedure, shortened: as §1
Streptococcus pneumoniae [18] = assay: Antimicrobial activity against Streptococcus pneumoniae R6 transformants with parC S79F mutation; assay type: functional; procedure, shortened: as §1
Streptococcus pneumoniae [19] = assay: Antimicrobial activity against Streptococcus pneumoniae R6 transformants with parC D83Y mutation; assay type: functional; procedure, shortened: as §1
Streptococcus pneumoniae [20] = assay: Antimicrobial activity against Streptococcus pneumoniae R6 transformants with parC D83Y and gyrA S81Y mutation in presence of reserpine
Streptococcus pneumoniae [21] = assay: Antimicrobial activity against Streptococcus pneumoniae R6 transformants with parC S79F mutation in presence of reserpine
Streptococcus pneumoniae [22] = assay: Antimicrobial activity against Streptococcus pneumoniae R6 transformants with parC S79F and gyrA E85K mutation in presence of reserpine
Streptococcus pneumoniae [23] = assay: Antimicrobial activity against Streptococcus pneumoniae R6 transformants with parC S79F and gyrA S81Y mutation in presence of reserpine
Streptococcus pneumoniae [24] = assay: Antimicrobial activity against Streptococcus pneumoniae R6 transformants with parC S79Y mutation in presence of reserpine
Streptococcus pneumoniae [25] = assay: Antimicrobial activity agaisnt Streptococcus pneumoniae R6 transformants with parC D83Y and gyrA S81F mutation in presence of reserpine
Streptococcus pneumoniae [26] = assay: Antimicrobial activity against Streptococcus pneumoniae R6 transformants with parE D435N and gyrA S81F mutation in presence of reserpine
Streptococcus pneumoniae [27] = assay: Antimicrobial activity against Streptococcus pneumoniae R6 transformants with parC D83Y and gyrA E85K mutation in presence of reserpine
Streptococcus pneumoniae [28] = assay: Antimicrobial activity against Streptococcus pneumoniae R6 transformants with parE D435N and gyrA E85K mutation in presence of reserpine
Streptococcus pneumoniae [29] = assay: Antimicrobial activity against Streptococcus pneumoniae R6 transformants with gyrA S81Y mutation in presence of reserpine
Streptococcus pneumoniae [30] = assay: Antimicrobial activity against Streptococcus pneumoniae R6 transformants with parC S79Y and gyrA S81F mutation in presence of reserpine
Streptococcus pneumoniae [31] = assay: Antimicrobial activity against Streptococcus pneumoniae R6 transformants with gyrA S81F mutation in presence of reserpine
Streptococcus pneumoniae [32] = assay: Antimicrobial activity against Streptococcus pneumoniae R6 transformants with parC D83Y mutation in presence of reserpine
Streptococcus pneumoniae [33] = assay: Antimicrobial activity against Streptococcus pneumoniae R6 transformants with parC S79Y and gyrA E85K mutation in presence of reserpine
Streptococcus pneumoniae [34] = assay: Antimicrobial activity against Streptococcus pneumoniae R6 transformants with parC S79F and gyrA S81F mutation in presence of reserpine
Streptococcus pneumoniae [35] = assay: Antimicrobial activity against Streptococcus pneumoniae R6 transformants with parE D435N mutation in presence of reserpine
Streptococcus pneumoniae [36] = assay: Antimicrobial activity against Streptococcus pneumoniae R6 transformants with parE D435N and gyrA S81Y mutation in presence of reserpine

Compound	MIC (Streptococcus pneumoniae [1]) [µg/mL]	MIC (Streptococcus pneumoniae [2]) [µg/mL]	MIC (Streptococcus pneumoniae [3]) [µg/mL]	MIC (Streptococcus pneumoniae [4]) [µg/mL]	MIC (Streptococcus pneumoniae [5]) [µg/mL]	MIC (Streptococcus pneumoniae [6]) [µg/mL]	MIC (Streptococcus pneumoniae [7]) [µg/mL]	MIC (Streptococcus pneumoniae [8]) [µg/mL]	MIC (Streptococcus pneumoniae [9]) [µg/mL]	MIC (Streptococcus pneumoniae [10]) [µg/mL]	MIC (Streptococcus pneumoniae [11]) [µg/mL]	MIC (Streptococcus pneumoniae [12]) [µg/mL]	MIC (Streptococcus pneumoniae [13]) [µg/mL]	MIC (Streptococcus pneumoniae [14]) [µg/mL]	MIC (Streptococcus pneumoniae [15]) [µg/mL]	MIC (Streptococcus pneumoniae [16]) [µg/mL]	MIC (Streptococcus pneumoniae [17]) [µg/mL]	MIC (Streptococcus pneumoniae [18]) [µg/mL]	MIC (Streptococcus pneumoniae [19]) [µg/mL]	further results
COc1c(N2C[C@@H]3CCCN[C@@H]3C2)c(F)cc2c(=O)c(C(=O)O)cn(C3CC3)c12 [MOXIFLOXACIN]	4 (≈ 9.96 µM)	0.5 (≈ 1.25 µM)	0.25 (≈ 0.623 µM)	4 (≈ 9.96 µM)	8 (≈ 19.9 µM)	8 (≈ 19.9 µM)	4 (≈ 9.96 µM)	4 (≈ 9.96 µM)	> 0.5	4 (≈ 9.96 µM)	8 (≈ 19.9 µM)	8 (≈ 19.9 µM)	0.5 (≈ 1.25 µM)	4 (≈ 9.96 µM)	–	–	–	–	–	–
C[C@H]1COc2c(N3CCN(C)CC3)c(F)cc3c(=O)c(C(=O)O)cn1c23.C[C@H]1COc2c(N3CCN(C)CC3)c(F)cc3c(=O)c(C(=O)O)cn1c23.O [LEVOFLOXACIN]	> 32	–	–	> 32	> 32	> 32	> 32	> 32	3	> 32	> 32	> 32	–	> 32	–	–	–	–	–	–
CO/N=C1\CN(c2nc3c(cc2F)c(=O)c(C(=O)O)cn3C2CC2)CC1CN (centres undefined) [GEMIFLOXACIN]	0.25 (≈ 0.642 µM)	0.12 (≈ 0.308 µM)	0.06 (≈ 0.154 µM)	0.12 (≈ 0.308 µM)	0.5 (≈ 1.28 µM)	1 (≈ 2.57 µM)	0.25 (≈ 0.642 µM)	0.5 (≈ 1.28 µM)	0.12 (≈ 0.308 µM)	0.5 (≈ 1.28 µM)	1 (≈ 2.57 µM)	1 (≈ 2.57 µM)	< 0.06	0.25 (≈ 0.642 µM)	0.03 (≈ 0.077 µM)	0.06 (≈ 0.154 µM)	0.06 (≈ 0.154 µM)	0.06 (≈ 0.154 µM)	0.06 (≈ 0.154 µM)	–
COc1c(N2CCNC(C)C2)c(F)cc2c(=O)c(C(=O)O)cn(C3CC3)c12 (centres undefined) [GATIFLOXACIN]	2 (≈ 5.33 µM)	0.25 (≈ 0.666 µM)	0.25 (≈ 0.666 µM)	4 (≈ 10.7 µM)	≥ 4	≥ 4	≥ 4	≥ 4	0.25 (≈ 0.666 µM)	2 (≈ 5.33 µM)	≥ 4	≥ 4	0.25 (≈ 0.666 µM)	≥ 4	0.12 (≈ 0.32 µM)	0.12 (≈ 0.32 µM)	0.12 (≈ 0.32 µM)	0.12 (≈ 0.32 µM)	0.12 (≈ 0.32 µM)	–
O=C(O)c1cn(C2CC2)c2cc(N3CCNCC3)c(F)cc2c1=O [CIPROFLOXACIN]	32 (≈ 96.6 µM)	1 (≈ 3.02 µM)	–	32 (≈ 96.6 µM)	64 (≈ 193 µM)	32 (≈ 96.6 µM)	64 (≈ 193 µM)	64 (≈ 193 µM)	2 (≈ 6.04 µM)	64 (≈ 193 µM)	64 (≈ 193 µM)	64 (≈ 193 µM)	< 4	64 (≈ 193 µM)	–	–	–	–	3 (≈ 9.05 µM)	MIC (Streptococcus pneumoniae [20]): 32 µg/mL; MIC (Streptococcus pneumoniae [21]): 2 µg/mL; MIC (Streptococcus pneumoniae [22]): 32 µg/mL; MIC (Streptococcus pneumoniae [23]): 32 µg/mL; MIC (Streptococcus pneumoniae [24]): 2 µg/mL; MIC (Streptococcus pneumoniae [25]): 8 µg/mL; MIC (Streptococcus pneumoniae [26]): 16 µg/mL; MIC (Streptococcus pneumoniae [27]): 32 µg/mL; MIC (Streptococcus pneumoniae [28]): < 4 µg/mL; MIC (Streptococcus pneumoniae [29]): 2 µg/mL; MIC (Streptococcus pneumoniae [30]): 32 µg/mL; MIC (Streptococcus pneumoniae [31]): 1 µg/mL; MIC (Streptococcus pneumoniae [32]): 2 µg/mL; MIC (Streptococcus pneumoniae [33]): 32 µg/mL; MIC (Streptococcus pneumoniae [34]): 32 µg/mL; MIC (Streptococcus pneumoniae [35]): 2 µg/mL; MIC (Streptococcus pneumoniae [36]): 32 µg/mL

Reference: ChEMBL document CHEMBL1142188, “Fitness costs of fluoroquinolone resistance in Streptococcus pneumoniae” (2007)
